Results pooled from the literature.
Protocols differ between the studies behind these lines.

| Compound | target or system | test | setting | endpoint | result |
| --- | --- | --- | --- | --- | --- |
| Cc1cccc(/C=N/N=C/c2cccc(C)c2)c1 | – | DPPH scavenging | – | IC50 | 711 µM |
| CCN(CC)c1ccc(/C=N/c2ccc(F)cc2)c(O)c1 | – | DPPH scavenging | – | IC50 | 30.1 µM |
| CC(=O)c1nn(-c2ccc(C)cc2)/c(=N/N=C(\C)c2ccc(NC(=O)c3ccccc3)cc2)s1 | MCF7 | cell growth or viability, MTT | 0.156 µM | viability | 9.14% |
| COc1cc(/C=N/N=C/c2cc(OC)c(OC)c(OC)c2)cc(OC)c1OC | – | DPPH scavenging | – | IC50 | 2390 µM |
| O=C(Nc1ccccc1)Nc1ccc(Oc2nnc(-c3ccc(Cl)cc3)c3ccccc23)cc1 | MCF7 | cell growth or viability, MTT | 78 nM, 24 h | viability | 96.4% |
| CCN(CC)c1ccc(/C=N/c2ccc(Br)cc2)c(O)c1 | – | DPPH scavenging | – | IC50 | 43.6 µM |
| C=CC(=O)NC1CCN(c2ncc3ncnc(Nc4ccc(Oc5ccc6c(c5)ncn6C)c(C)c4)c3n2)CC1 | SNU-398 | cell growth or viability | – | EC50 | 0.0365 µM |
| CCOC(=O)c1nn(-c2cccc(Cl)c2)/c(=N/N=C(\C)c2ccc(NC(=O)c3ccc(Cl)cc3)cc2)s1 | MCF7 | cell growth or viability, MTT | 0.312 µM | viability | 10.3% |
| O=C(Nc1ccc(Oc2nnc(-c3ccc(Cl)cc3)c3ccccc23)cc1)c1ccccc1 | MCF7 | cell growth or viability, MTT | 5 µM, 24 h | viability | 6.91% |
| Cc1c(C)c2c(c(C)c1O)CCC(C)(C(=O)O)O2 (stereo not shown) | – | DPPH scavenging | – | IC50 | 70.2 µM |
| Cc1c(C(=O)O)ccc2c3n(nc12)[C@@H]1[C@H](C3)N(CC2CC2)[C@@]2(C(=O)Nc3cc(Cl)ccc32)[C@H]1c1cccc(Cl)c1F | SJSA-1 | cell growth or viability, ATP luminescence | – | IC50 | 0.012 µM |
| CC(=NNC(=O)c1cccnc1)c1ccc(Nc2nnc(-c3ccc(Cl)cc3)c3ccccc23)cc1 | MCF7 | cell growth or viability, MTT | 0.625 µM | cell death | 50.6% |
| FC(F)(F)c1ccc(/C=N/N=C/c2ccc(C(F)(F)F)cc2)cc1 | – | DPPH scavenging | – | IC50 | > 3000 µM |
